Calls of active or inactive are those of the source.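 Rule for the calls: active = inhibition above 50% relative to controls in each of two repeat datasets, tested at 10 µM; inactive = the rest.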
Biological target: Vasopressin V2 receptor (Homo sapiens) (UniProt P30518)
Test: blockade of AVPR2 arrestin recruitment – imaging, beta-arrestin-GFP, U2OS, antagonist mode, selectivity assay for GPR35 antagonist project, SAR follow-up (AID 463202)
Conditions: U2OS AVPR2 beta-arrestin-GFP translocation imaging; at 10 µM; stronger effect = higher value
Procedure, shortened: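 Test system: U2OS cells expressing human vasopressin V2 receptor and GFP-β-arrestin; Dosing: single compound dose of 10 µM; Schedule: 15 min compound pre-incubation, then 40 min agonist exposure; Technique: imaged GFP-arrestin aggregate spots, wavelet-analysed; Read-out basis: percent activity from spot counts versus controls; Control set: vasopressin 0.01 µIU/mL as low, 10 mIU/mL as high control.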

Sequence of Vasopressin V2 receptor (Homo sapiens) (P30518 whole entry, looked up): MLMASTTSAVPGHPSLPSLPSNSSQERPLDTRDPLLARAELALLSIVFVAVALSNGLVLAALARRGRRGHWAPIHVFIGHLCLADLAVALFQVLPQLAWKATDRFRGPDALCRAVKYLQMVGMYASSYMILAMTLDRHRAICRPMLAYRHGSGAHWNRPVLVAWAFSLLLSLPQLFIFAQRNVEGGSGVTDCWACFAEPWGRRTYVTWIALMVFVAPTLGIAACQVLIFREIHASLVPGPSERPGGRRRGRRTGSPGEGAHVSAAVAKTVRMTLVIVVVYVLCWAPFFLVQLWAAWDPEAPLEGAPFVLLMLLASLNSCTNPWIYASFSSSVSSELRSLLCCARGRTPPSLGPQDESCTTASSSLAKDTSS

In the case of `O=C(CCCN1C(=O)S/C(=C/c2ccccc2)C1=S)Nc1ccc(C(=O)O)cc1`, the inhibition was 0.7% (inactive).
With `CCOC(=O)c1ccc(NC(=O)CCCN2C(=O)/C(=C/c3ccc(C)cc3)SC2=S)cc1` the inhibition was 28.8% (inactive).
With `O=C(CCCN1C(=O)/C(=C\c2ccccc2)SC1=S)Nc1cccc(C(=O)O)c1` the inhibition was 15.9% (inactive).
With `CCc1ccc(/C=C2\SC(=S)N(CCCC(=O)Nc3ccc(C(=O)O)cc3)C2=O)cc1` the inhibition was -6.8% (inactive).
For `Cc1nc(N2CCC(C)CC2)c2c(C)c(C(=O)Nc3ccc4c(c3)OCCO4)sc2n1`, the inhibition was -5.7% (inactive).
With `CC(/C=C1\SC(=S)N(CCCC(=O)Nc2ccc(C(=O)O)cc2)C1=O)=C\c1ccccc1` the inhibition was 18.5% (inactive).
In the case of `O=C(CCCN1C(=O)S/C(=C\C=C\c2ccccc2)C1=O)Nc1ccc(C(=O)O)cc1`, the inhibition was 18.2% (inactive).
`Clc1ccc(Cn2ncc3c(N4CCN(c5ccccc5)CC4)ncnc32)cc1` was tested, and the inhibition was 3.4% (inactive).
In the case of `O=C(CCCN1C(=O)/C(=C\c2ccccc2)SC1=S)Nc1ccc(C(=O)O)cc1`, the inhibition was 4.8% (inactive).
For `CC(C)(C)c1ccc(OCCC(=O)NCCc2ccc(S(N)(=O)=O)cc2)cc1`, the inhibition was 12.5% (inactive).
For `COc1ccc(/C=C2/SC(=S)N(CCCC(=O)Nc3ccc(O)cc3)C2=O)cc1`, the inhibition was 1.8% (inactive).
In the case of `O=C(CCCN1C(=O)/C(=C/c2ccccc2)SC1=S)Nc1ccc(C(=O)O)c(O)c1`, the inhibition was 51.3% (inactive).
With `COc1ccc(/C=C2\SC(=S)N(CCCC(=O)Nc3ccc(O)cc3)C2=O)cc1` the inhibition was 25.3% (inactive).
With `COc1cccc(/C=C2\SC(=S)N(CCCC(=O)Nc3ccc(C(=O)O)cc3)C2=O)c1` the inhibition was -2.9% (inactive).
For `COc1ccc(/C=C2\SC(=S)N(CCCC(=O)Nc3cccc(C(=O)O)c3)C2=O)cc1OC`, the inhibition was 27.3% (inactive).
In the case of `O=C(Nc1ccc2nc(SCc3ccccc3)sc2c1)c1ccccc1C(=O)N1CCOCC1`, the inhibition was 3.3% (inactive).
With `CC(/C=C1\SC(=S)N(CCCC(=O)Nc2ccc(C(=O)O)c(O)c2)C1=O)=C\c1ccccc1` the inhibition was 30% (inactive).
For `O=C(CCCN1C(=O)S/C(=C/C=C/c2ccccc2)C1=O)Nc1ccc(C(=O)O)cc1`, the inhibition was 8.9% (inactive).
With `COc1ccc(/C=C2\SC(=S)N(CCCC(=O)Nc3ccc(C(=O)O)c(O)c3)C2=O)cc1OC` the inhibition was 22.9% (inactive).
In the case of `CC(C)c1ccc(NC(=O)CSc2nc3ccsc3c(=O)n2Cc2ccc(C(=O)O)cc2)cc1`, the inhibition was 22.9% (inactive).
With `O=C(CCCN1C(=O)/C(=C/c2ccc3c(c2)OCO3)SC1=S)Nc1cccc(C(=O)O)c1` the inhibition was 13.2% (inactive).
In the case of `O=C(CCCN1C(=O)/C(=C/c2ccc3c(c2)OCO3)SC1=S)Nc1ccc(C(=O)O)cc1`, the inhibition was -6.5% (inactive).
For `Cc1c(C(=O)Nc2ccc3c(c2)OCCO3)sc2ncnc(N3CCC(C)CC3)c12`, the inhibition was -3.7% (inactive).
For `Cc1ccc(Cn2ncc3c(N4CCN(c5ccccc5C)CC4)ncnc32)cc1`, the inhibition was 36.9% (inactive).
In the case of `O=C(CCCN1C(=O)/C(=C/c2ccc3c(c2)OCO3)SC1=S)Nc1ccc(C(=O)O)c(O)c1`, the inhibition was 28.4% (inactive).
For `Cc1ccc(/C=C2\SC(=S)N(CCCC(=O)Nc3ccc(O)cc3)C2=O)cc1`, the inhibition was 9.2% (inactive).
With `Cc1ccccc1N1CCN(c2ncnc3c2cnn3Cc2ccc(Cl)cc2)CC1` the inhibition was 7.6% (inactive).
In the case of `O=C(Nc1ccc2nc(SCc3ccc(Cl)cc3)sc2c1)c1ccccc1C(=O)N1CCOCC1`, the inhibition was -0.8% (inactive).
For `Cc1ccc(/C=C2\SC(=S)N(CCCC(=O)Nc3cccc(C(=O)O)c3)C2=O)cc1`, the inhibition was 8.2% (inactive).
With `CCOc1ccc(NC(=O)CSc2nc3ccsc3c(=O)n2Cc2ccc(C(=O)O)cc2)cc1` the inhibition was 15.5% (inactive).

Reference: PubChem BioAssay AID463202 (Sanford-Burnham Center for Chemical Genomics, 2010)
